Experimental findings from ChEMBL document CHEMBL1127313, “The discovery of sulfonamide endothelin antagonists and the development of the orally active ETA antagonist 5-(dimethylamino)-N-(3,4-dimethyl-5-isoxazolyl)-1-naphthalenesulf onamide” (J Med Chem, 1994) are described below.

For one test, the system named is A10. Kind of test: Ability to inhibit [125I]ET1 binding to vascular smooth muscle (vsm)- A10 cells. Format: functional, cell-based. The conditions noted are these: Rattus norvegicus. In short, it runs like this:
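Intact rat vsm-A10 cells: confluent cells scraped, pelleted, resuspended in PBS with 0.1% glucose and 0.1% BSA. Bound and free ligand separated by filtration; bound radioactivity counted by scintillation; IC50 reported.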

The target of test [1] is T1, Endothelin-1 receptor (Homo sapiens) (UniProt P25101).
T1 sequence (whole entry): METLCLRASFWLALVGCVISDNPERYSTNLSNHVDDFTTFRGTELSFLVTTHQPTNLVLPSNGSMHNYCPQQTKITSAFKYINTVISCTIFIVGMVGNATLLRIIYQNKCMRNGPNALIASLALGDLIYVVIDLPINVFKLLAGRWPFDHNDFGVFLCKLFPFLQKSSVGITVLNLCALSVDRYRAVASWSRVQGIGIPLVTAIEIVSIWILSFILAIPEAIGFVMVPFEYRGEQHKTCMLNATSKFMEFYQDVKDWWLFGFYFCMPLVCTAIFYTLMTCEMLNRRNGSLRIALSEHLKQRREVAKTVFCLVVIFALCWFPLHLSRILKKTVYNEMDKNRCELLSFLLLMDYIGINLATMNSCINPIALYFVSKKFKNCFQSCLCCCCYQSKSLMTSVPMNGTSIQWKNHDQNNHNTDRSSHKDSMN
The note with it: Oryctolagus cuniculus.

The next test has as its system Rattus norvegicus. Briefly: Antihypertensive activity administered orally at […] was determined in vivo in rats. Format: functional. In a few lines:
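Uninephrectomized rats implanted with a DOCA pellet and given saline to drink develop hypertension. Single 100 µmol/kg oral dose in 5% NaHCO3 given at time 0, with a vehicle group. Mean arterial pressure followed over 24 h as % change from pre-dose control; mean ± SEM, n = 6 animals.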

Where only a bound is given, the exact number is not on record here.

As a reminder, the IC50 is the concentration needed to halve the response being measured. Lower therefore signals higher potency. For the molecule `Nc1ccc(S(=O)(=O)Nc2cc(-c3ccccc3)no2)cc1`, the IC50 with A10 is above 32 µM.
For the molecule `Cc1noc(NS(=O)(=O)c2cccc3c(O)cccc23)c1C`, the K Bapp in test [1] was found to be 100 µM.
As to `CCCCCc1cc(NS(=O)(=O)c2ccc(N)cc2)on1`, the IC50 in the test with A10 was above 32 µM.
`Cc1noc(NS(=O)(=O)c2cccc3c(N(C)C)cccc23)c1C` [BMS-182874] returned a Mean arterial blood pressure with Rattus norvegicus of 45.8 mmHg.
